Laboratory results as given in ChEMBL document CHEMBL1154322, “Optimization of the antitumor efficacy of a synthetic mitochondrial toxin by increasing the residence time in the cytosol” (J Med Chem, 2009).
Calls of active or inactive are those of the source. The calls are words filed in the database; no cut-off is given here.

How the values were obtained:
K562 = assay: Antiproliferative activity against human K562 cells after 72 hrs by MTT assay; type: functional, cell-based; settings: K562, 72 h
Method in brief: (§1)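 Cells seeded in 96-well plates, attached overnight at 37 °C, 5% CO2, then cultured 72 h in medium with 10% fetal calf serum plus compound. Viability by MTT, formazan dissolved in DMSO, absorbance 550 nm; expressed as % of untreated control; IC50 = concentration inhibiting proliferation by 50%.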

BXPC-3 [1] = assay: Antiproliferative activity against human BxPC3 cells after 72 hrs by MTT assay; type: functional, cell-based; settings: BXPC-3, 72 h; method in brief: as §1
[2] = Antiproliferative activity against MDCK2 cells after 72 hrs by MTT assay; type: functional, cell-based; settings: Canis lupus familiaris, MDCK-II; method in brief: as §1
[3] = (§2) Antiproliferative activity against BAEC after 72 hrs by MTT assay; type: functional, Bos taurus; method in brief: as §1
[4] = Antiproliferative activity against mouse bEND.3 cells after 72 hrs by MTT assay; type: functional, cell-based; settings: BEND3, 72 h; method in brief: as §1
PANC-1 = assay: Antiproliferative activity against human PANC1 cells after 72 hrs by MTT assay; type: functional, cell-based; settings: PANC-1, 72 h; method in brief: as §1
[5] = system: Lewis lung carcinoma cell line; assay: Antiproliferative activity against mouse LLC cells after 72 hrs by MTT assay; type: functional, cell-based; method in brief: as §1
[6] = Antiproliferative activity against HMEC1 cells after 72 hrs by MTT assay; type: functional, cell-based; settings: Homo sapiens, HMEC-1, 72 h; method in brief: as §1
MCF7 = assay: Antiproliferative activity against human MCF7 cells after 72 hrs by MTT assay; type: functional, cell-based; settings: MCF7, 72 h; method in brief: as §1
HT-1080 = assay: Antiproliferative activity against human HT1080 cells after 72 hrs by MTT assay; type: functional, cell-based; settings: HT-1080, 72 h; method in brief: as §1
HCT-116 = assay: Antiproliferative activity against human HCT116 cells after 72 hrs by MTT assay; type: functional, cell-based; settings: HCT-116, 72 h; method in brief: as §1
[7] = Antiproliferative activity against BAEC after 72 hrs by MTT assay in presence of 3 uM MRP1/2 inhibitor Reversan and 20 uM gamma-glutamyl cysteine synthase inhibitor buthionine sulfoximine; type: functional, cell-based; settings: Bos taurus
[8] = Potency ratio, ratio of IC50 for 4-(N-(S-cysteinylacetyl)amino)phenylarsonous acid to compound for BAEC after 24 hrs by MTT assay; type: functional, Bos taurus
[9] = Drug accumulation in BAEC assessed as accumulation rate up to 4 hrs by inductively coupled plasma spectrometry relative to 4-(N-(S-cysteinylacetyl)amino)phenylarsonous acid; type: ADME, Bos taurus; settings: cattle
Method in brief: (§3)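 BAE cells seeded in 6-well plates, attached overnight, fresh medium, then 50 μM arsenical for up to 4 h; cytosolic arsenic by inductively coupled plasma spectrometry; accumulation rate (pmol As per 10^6 cells per min) from linear least-squares fit; triplicates.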

BXPC-3 [10] = assay: Antitumor activity against human BxPC3 cells xenografted in BALB/c mouse assessed as tumor doubling time at 0.25 mg/kg/day, sc (Rvb= 9.4 +/- 1.4 days); type: functional; settings: route subcutaneous
[11] = Resistance index, ratio of IC50 for MDCK2 cells overexpressing MRP3 to IC50 for wild type MDCK2 cells; type: functional, Canis lupus familiaris
Method in brief: (§4)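 Transfected MDCKII (MRP1-3), HEK293 (MRP4, MRP5) or MEF3.8 (MRP6, MDR1, BCRP) lines grown in DMEM with 10% calf serum; IC50 for proliferation arrest of each transfectant divided by IC50 of non-transfected parental cells.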

[12] = Antiproliferative activity against BAEC after 72 hrs by MTT assay in presence of 3 uM MRP1/2 inhibitor Reversan; type: functional, cell-based; settings: Bos taurus
[13] = Drug accumulation in BAEC in presence of MRP1/2 inhibitor Reversan by inductively coupled plasma spectrometry relative to untreated control; type: ADME, Bos taurus; settings: cattle
Method in brief: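 BAE cells incubated 2 h with 50 μM arsenical with or without 5 μM Reversan; cellular arsenic by inductively coupled plasma spectrometry, expressed as % increase in accumulation; triplicates, two experiments.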

[14] = Reduction of cell viability in BAEC after 48 hrs by propidium iodide staining; type: functional, cell-based; settings: Bos taurus
[15] = Resistance index, ratio of IC50 for MDCK2 cells overexpressing MRP2 to IC50 for wild type MDCK2 cells; type: functional, Canis lupus familiaris; method in brief: as §4
BXPC-3 [16] = assay: Potency ratio, ratio of antitumor activity of 4-(N-(S-Glutathionylacetyl)amino)phenylarsonous acid to compound antitumor activity against human BxPC3 cells xenografted in BALB/c; type: functional
HEK293 [17] = assay: Resistance index, ratio of IC50 for HEK293 cells overexpressing MRP5 to IC50 for wild type HEK293 cells; type: functional, Homo sapiens; method in brief: as §4
BAEC [18] = assay: as §2; type: functional; settings: Bos taurus; method in brief: as §1
BXPC-3 [19] = assay: Antitumor activity against human BxPC3 cells xenografted in BALB/c mouse assessed as reduction of tumor proliferative index at 0.25 mg/kg/day, sc dosed for 18 days; type: functional, organism-based
Method in brief: (§5)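 Female 7-9 week Balb C nude mice given 3 × 10^6 BxPC-3 cells s.c. in proximal midline; at ~50 mm3, randomized and given s.c. flank micro-osmotic pumps (vehicle or 0.25 mg/kg/day) for 18 days. Excised tumors formalin-fixed, paraffin sections immunostained for CD31 (microvessels counted in five hot spots) or PCNA (positive cells per 100 tumor cells, three fields); one-way ANOVA.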

Mus musculus [20] = assay: Toxicity in human BxPC3 cells xenografted BALB/c mouse at 0.5 mg/kg/day, sc for 28 days; type: organism-based, BXPC-3; set-up: route subcutaneous; settings: in vivo, 672 h
Method in brief: (§6)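 Female Balb C nude mice bearing s.c. BxPC-3 tumors given compound via 28-day s.c. flank micro-osmotic pumps; animal weight measured every 2 or 3 days and signs of toxicity observed.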

BAEC [21] = assay: Antiproliferative activity against OATP inhibitor DIDS pretreated BAEC at 3 uM after 24 hrs by MTT assay; type: functional, cell-based; settings: Bos taurus
Method in brief: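 BAE cells untreated or pretreated 30 min with 500 μM DIDS, then 3 μM compound for 24 h; viability by MTT, % of control; triplicates, two experiments.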

BAEC [22] = assay: Antiproliferative activity against MRP1/2 inhibitor Reversan pretreated BAEC at 0.3 uM after 72 hrs by MTT assay; type: functional, cell-based; settings: Bos taurus
Method in brief: (§7)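 BAE cells pretreated 30 min with 15 μM MK571 or 2 μM Reversan, then incubated with 0.3 μM compound for 72 h; viability by MTT as % of control; mean ± SD of triplicates.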

HEK293 [23] = assay: Resistance index, ratio of IC50 for mouse MEF3.8 cells overexpressing MDR1 to IC50 for wild type […]; type: functional
HEK293 [24] = assay: Resistance index, ratio of IC50 for mouse MEF3.8 cells overexpressing BCRP to IC50 for wild type […]; type: functional
[25] = Potency ratio, ratio of IC50 for 4-(N-(S-cysteinylglycylacetyl)amino)phenylarsonous acid to compound for BAEC after 24 hrs by MTT assay; type: functional, Bos taurus
[26] = Drug accumulation in BAEC assessed as accumulation rate up to 4 hrs by inductively coupled plasma spectrometry relative to 4-(N-(S-cysteinylglycylacetyl)amino)phenylarsonous acid; type: ADME, Bos taurus; settings: cattle; method in brief: as §3
[27] = Drug accumulation in BAEC assessed as accumulation rate up to 4 hrs by inductively coupled plasma spectrometry relative to 4-(N-(S-Glutathionylacetyl)amino)phenylarsonous acid; type: ADME, Bos taurus; settings: cattle; method in brief: as §3
[28] = Antiproliferative activity against BAEC after 72 hrs by MTT assay in presence of 20 uM gamma-glutamyl cysteine synthase inhibitor buthionine sulfoximine; type: functional, cell-based; settings: Bos taurus
BAEC [29] = assay: Antiproliferative activity against MRP1/2 inhibitor MK571 pretreated BAEC at 0.3 uM after 72 hrs by MTT assay; type: functional; settings: Bos taurus; method in brief: as §7
[30] = Potency ratio, ratio of IC50 for 4-(N-(S-Glutathionylacetyl)amino)phenylarsonous acid to compound for BAEC after 48 hrs by propidium iodide staining; type: functional, Bos taurus
[31] = Resistance index, ratio of IC50 for MDCK2 cells overexpressing MRP1 to IC50 for wild type MDCK2 cells; type: functional, Canis lupus familiaris; method in brief: as §4
[32] = Antiproliferative activity against BAEC after 72 hrs by MTT assay in presence of 100 uM gamma-glutamyl cysteine synthase inhibitor buthionine sulfoximine; type: functional, Bos taurus
BXPC-3 [33] = assay: Antiangiogenic activity against human BxPC3 cells xenografted in BALB/c mouse assessed as reduction of tumor blood vessel density at 0.25 mg/kg/day, sc dosed for 18 days; type: functional, organism-based; method in brief: as §5
[34] = Potency ratio, ratio of IC50 for 4-(N-(S-Glutathionylacetyl)amino)phenylarsonous acid to compound for BAEC after 24 hrs by MTT assay; type: functional, Bos taurus
HEK293 [35] = assay: Resistance index, ratio of IC50 for HEK293 cells overexpressing MRP4 to IC50 for wild type HEK293 cells; type: functional, Homo sapiens; method in brief: as §4
BXPC-3 [36] = assay: Antitumor activity against human BxPC3 cells xenografted in BALB/c mouse assessed as tumor doubling time at 5 mg/kg/day, sc dosed for 18 days; type: functional, organism-based
HEK293 [37] = assay: Resistance index, ratio of IC50 for mouse MEF3.8 cells overexpressing MRP6 to IC50 for wild type […]; type: functional
BXPC-3 [38] = assay: Antitumor activity against human BxPC3 cells xenografted in BALB/c mouse assessed as tumor doubling time at 0.5 mg/kg/day, sc (Rvb= 9.4 +/- 1.4 days); type: functional; settings: route subcutaneous
Mus musculus [39] = assay: Toxicity in human BxPC3 cells xenografted BALB/c mouse at 0.25 mg/kg/day, sc for 28 days; type: organism-based, BXPC-3; set-up: route subcutaneous; settings: in vivo, 672 h; method in brief: as §6

N[C@@H](CCC(=O)N[C@@H](CSCC(=O)Nc1ccc([As](O)O)cc1)C(=O)NCC(=O)O)C(=O)O
IC50 (K562): 14 µM | IC50 (BXPC-3 [1]): 270 µM | IC50 [2]: 13 µM | IC50 ([3]; Bos taurus, BAEC, 72 h): 10 µM | IC50 [4]: 42 µM | IC50 (PANC-1): 43 µM | IC50 [5]: 41 µM | IC50 [6]: 23 µM | IC50 (MCF7): 51 µM | IC50 (HT-1080): 25 µM | IC50 (HCT-116): 43 µM

CC(C)(SCC(=O)Nc1ccc([As](O)O)cc1)[C@@H](N)C(=O)O
IC50 [7]: 0.02 µM | IC50 (K562): 1.8 µM | IC50 (BXPC-3 [1]): 21 µM | Ratio IC50 [8]: 6 | fold change (FC) [9]: 10 | IC50 [2]: 2.4 µM | Activity (BXPC-3 [10]): 15.6 days | Ratio IC50 [11]: 0.8 | IC50 [12]: 0.13 µM | Drug uptake [13]: 52% | IC50 [14]: 3.5 µM | Ratio IC50 [15]: 4.6 | Ratio IC50 (BXPC-3 [16]): 20 | Ratio IC50 (HEK293 [17]): 0.4 | Activity (BAEC [18]): inactive | Activity [3]: 440 nM | Activity (BXPC-3 [19]): Active | IC50 [4]: 2.5 µM | Activity (Mus musculus [20]): Non-toxic | Activity (BAEC [21]): inactive | Activity (BAEC [22]): Active | IC50 (PANC-1): 6.4 µM | IC50 [5]: 5.3 µM | Ratio IC50 (HEK293 [23]): 1.2 | IC50 [6]: 2 µM | Ratio IC50 (HEK293 [24]): 1.1 | Ratio IC50 [25]: 8 | fold change (FC) [26]: 9 | fold change (FC) [27]: 85 | IC50 [28]: 0.07 µM | IC50 (MCF7): 9.4 µM | IC50 (HT-1080): 4.1 µM | Activity (BAEC [29]): Active | Ratio IC50 [30]: 21 | Ratio IC50 [31]: 3.7 | Activity [32]: 16 nM | Activity (BXPC-3 [33]): Active | Ratio IC50 [34]: 44 | Ratio IC50 (HEK293 [35]): 0.5 | Activity (BXPC-3 [36]): Active | IC50 (HCT-116): 5.9 µM | Ratio IC50 (HEK293 [37]): 1.3 | Activity (BXPC-3 [38]): 13.8 days | Activity (Mus musculus [39]): Non-toxic

N[C@H](CSCC(=O)Nc1ccc([As](O)O)cc1)C(=O)O
Drug uptake [13]: 114%

N[C@H](CSCC(=O)Nc1ccc([As](O)O)cc1)C(=O)NCC(=O)O
Drug uptake [13]: 197%
